Screens: PubChem, Broad Institute
This is a sample that favours compounds with a hit; in the whole collection about 3.1% have one here.
EWS-Fli block: inhibitors of EWS/Fli oncoprotein transcriptional activity | inhibition, % at 12.6 µM | 0.67% of 350,000 active | A673 NR0B1-luciferase reporter, viability-normalised;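 active = mean inhibition of at least 50% after viability correction, with every replicate also passing that limit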;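 also: firefly luciferase signal divided by Alamar Blue viability fluorescence both relative to DMSO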
FGF22 binding: FGF22 (human) thermal shift binding; Q9HCT0; 1.5% of 340,000 active; recombinant FGF22 thermal shift, SYPRO orange fluorescence; percent of sucrose octasulfate shift, DMSO zero; activity (Tm shift, normalised), % at 9.99 µM;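 active = mean Tm shift, scaled 0 neutral to 100 positive control, at about 1.3% or above, every replicate too, limit read from the data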
Target sequence (Q9HCT0 whole entry, looked up): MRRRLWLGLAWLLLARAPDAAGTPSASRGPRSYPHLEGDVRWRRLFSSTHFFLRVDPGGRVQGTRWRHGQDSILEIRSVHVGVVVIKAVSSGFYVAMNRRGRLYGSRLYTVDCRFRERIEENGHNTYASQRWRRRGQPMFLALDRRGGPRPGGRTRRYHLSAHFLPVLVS
FN deposit inh: fibronectin deposition inhibition; 0.086% of 350,000 active; AH1F fibroblasts, Alexa488-fibronectin deposition fluorescence, overnight; inhibition, % at 12.6 µM;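 active = mean inhibition across replicates of 30% or more, regardless of how many single replicates reach that level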;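 also: positive control wells lacked labelled fibronectin entirely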
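material = AH1F fibroblast monolayer depositing Alexa488-labelled fibronectin into matrix | amount = 10000 AH1F cells/well | buffer or medium = DMEM plus 2% serum, read in PBS | incubation = 1 h cell adhesion before compound, then overnight fibronectin incubation | detection = fluorescence at 485 nm excitation, 525 nm emission | evaluation = percent inhibition as loss of matrix-bound fibronectin fluorescence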
PAX8 reporter: lowers PAX8-driven luciferase in RMG-I cells. RMG-I TPO-luciferase reporter, SteadyGlo, 24 h. inhibition, % at 12.6 µM. 1.2% of 360,000 active. AID 652154;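 active = mean replicate inhibition at least 60% with every replicate also reaching 60%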;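 also: luciferase light reporting Pax8 driven TPO promoter activity; plate controls were median of neutral control wells for no effect and mitoxantrone controls for full effect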
Env fusion inh: blocks HIV Env-driven cell-cell fusion. HeLa-JRFL Env/CEM21 cell fusion, luciferase. inhibition, % at 12.3 µM. 1.1% of 360,000 active. AID 651610;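 active = mean replicate inhibition score of at least 50 and every replicate individually at or above 50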;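 also: 0% = plate neutral controls and 100% = maraviroc near 300 nM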
PGC1a acetyl inh: lowers PGC1a acetylation signal in U2OS cells; AlphaScreen anti-acetyl-lysine; with virally co-expressed GCN5 acetyltransferase; inhibition, % at 15.6 µM; 0.17% of 350,000 active; AID 651687;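 active = every replicate shows inhibition of at least 40%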;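 also: 0% = neutral control wells and 100% = positive control wells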
An asterisk follows results filed as active; ! = a repeat was not active; [ ] = another dose, or the depositor's remark.

For O=C(Nc1ccc(F)cc1)Nc1ccc2c(c1)[C@H]1C[C@@H](CC(=O)N3CCCCC3)O[C@H](CO)[C@H]1O2 the results were EWS-Fli block -1, FGF22 binding 0, FN deposit inh -2, PAX8 reporter 3, Env fusion inh 83*[16.7 µM] and PGC1a acetyl inh -3.
For CC(C)NC(=O)Nc1ccc2c(c1)CC(=O)N([C@H](C)CO)C[C@@H](C)[C@H](CN(C)CC1CCCCC1)O2 the results were EWS-Fli block 1, FGF22 binding -1, PAX8 reporter 8 and Env fusion inh 1[16.7 µM].
O=C(NC1CCCCC1)N1C[C@@H]2N[C@H](C1)C2c1ccc(-c2cccc(F)c2)cc1 (stereo partly specified) was read as EWS-Fli block -8, FN deposit inh 6, PAX8 reporter 63*! and PGC1a acetyl inh -8.
For Cc1ccc(S(=O)(=O)N(C)C[C@H]2OCCCC[C@H](C)Oc3ccc(NC(=O)Nc4ccc(C(F)(F)F)cc4)cc3C(=O)N([C@@H](C)CO)C[C@@H]2C)cc1 the results were EWS-Fli block 4, FGF22 binding 0, FN deposit inh -21, PAX8 reporter 0, Env fusion inh 28[16.7 µM] and PGC1a acetyl inh 14.
For COc1nn(-c2ccccc2)c(=O)c(Cl)c1Cl the results were EWS-Fli block 76*, FGF22 binding 0, FN deposit inh 12, PAX8 reporter 117* and Env fusion inh -407.
`Cc1nn(C(C)(C)C)c(C)c1/C=N/OC(=O)Nc1ccc(Cl)cc1` gave EWS-Fli block 87*, FGF22 binding 0, FN deposit inh -5, PAX8 reporter 79*, Env fusion inh 28 and PGC1a acetyl inh -7.
COc1ccccc1CC(=O)OC(C)C(=O)Nc1ccc(S(=O)(=O)N2CCCCC2)cc1 (stereo unspecified) was read as EWS-Fli block 2, FGF22 binding 0, FN deposit inh 46*, PAX8 reporter 7, Env fusion inh -8 and PGC1a acetyl inh -10.
`COc1ccc(-c2nc(CN3CCN(c4ncnc5ccccc45)CC3)c(C)o2)c(OC)c1` gave EWS-Fli block 1, FGF22 binding 44*, FN deposit inh -43, PAX8 reporter 19 and Env fusion inh 43.
Screening Cc1c(CCCl)c(Cl)n2c(nc3ccccc32)c1C#N returned EWS-Fli block 46, FGF22 binding 0, PAX8 reporter 87* and Env fusion inh -393.
`COc1ccc(CNC(=O)C[C@@H]2CC[C@@H]3[C@H](COc4ccc(NC(C)=O)cc4C(=O)N3C)O2)cc1` gave EWS-Fli block 4, FGF22 binding 0, FN deposit inh -2, PAX8 reporter 8, Env fusion inh -2[16.7 µM] and PGC1a acetyl inh -1.
Cc1noc(C)c1NC(=O)Nc1ccc2c(c1)C(=O)N([C@@H](C)CO)C[C@H](C)[C@@H](CN(C)CC1CCCCC1)OCCCC[C@H](C)O2 was read as EWS-Fli block 3, FGF22 binding 0, Env fusion inh -4[16.7 µM] and PGC1a acetyl inh -1.
Screening O=C1CNC[C@H]2[C@H](c3ccc(C4=CCCC4)cc3)[C@@H](CO)N12 returned EWS-Fli block -8, FN deposit inh -8 and PGC1a acetyl inh 2.
For COc1cc(CNc2ncn[nH]2)ccc1OCC(=O)NC(C)(C)C the results were EWS-Fli block 9, FGF22 binding 0, FN deposit inh -8, PAX8 reporter -7, Env fusion inh 1 and PGC1a acetyl inh 2.
O=C(CN(Cc1ccccc1)S(=O)(=O)c1ccccc1)N/N=C/c1ccc([N+](=O)[O-])cc1 was read as PAX8 reporter 18, Env fusion inh -127 and PGC1a acetyl inh -14.
Screening COc1ccccc1C(=O)Nc1ccc2c(c1)OC[C@H](C)NC[C@H](C)[C@H](OC)CN(C)C2=O returned EWS-Fli block 4, FN deposit inh -1, PAX8 reporter 11, Env fusion inh -7[16.7 µM] and PGC1a acetyl inh 5.
`COc1ccc(C(=O)O)cc1S(=O)(=O)Nc1cc(C(F)(F)F)ccc1N1CCCCC1` gave EWS-Fli block -3, FGF22 binding -1, FN deposit inh -1, PAX8 reporter -30, Env fusion inh -7 and PGC1a acetyl inh -3.
`O=C(C1CCCC1)N1C[C@@H]2N[C@H](C1)C2c1ccc(-c2cccc(F)c2)cc1` (stereo partly specified) gave EWS-Fli block -4, FN deposit inh 4 and PGC1a acetyl inh -17.
For CCCCCCCCN1C(=O)[C@@H](CC(=O)N2CCN(C(=O)c3ccco3)CC2)C[C@@]2(C(=O)OC)C1=C[C@H](C1CCCC1)O[C@@H]2C the results were EWS-Fli block 18, FGF22 binding 0, FN deposit inh 13, PAX8 reporter 73* and Env fusion inh 10.
Screening CC(C)(C)OC(=O)NCCCCCNC(=O)c1ncn(Cc2ccccc2)c1C(=O)NCCCCCNC(=O)OC(C)(C)C returned EWS-Fli block 31, FGF22 binding 0, FN deposit inh -5, PAX8 reporter 75*, Env fusion inh -36 and PGC1a acetyl inh -40.
`O=C(CN1C(=O)C2C3C=CC(C3)C2C1=O)Nc1ccc2nccnc2c1` (stereo unspecified) gave EWS-Fli block -12, FGF22 binding 1, FN deposit inh -2, PAX8 reporter -11, Env fusion inh -2 and PGC1a acetyl inh -1.
Screening COc1ccc(NC(=O)N2CC(=O)N3[C@@H](CO)[C@@H](c4ccc(-c5ccc(C)cc5)cc4)[C@@H]3C2)cc1 returned EWS-Fli block -3, PAX8 reporter 17 and PGC1a acetyl inh -10.
For C=C(NC(=O)C(=C)NC(=O)c1csc(C2=NC3c4csc(n4)C4NC(=O)c5csc(n5)C(C(C)(O)C(C)O)NC(=O)C5CSC(=N5)/C(=C/C)NC(=O)C(C(C)O)NC(=O)c5csc(n5)C3(CC2)NC(=O)C(C)NC(=O)C(=C)NC(=O)C(=C)NC(=O)C(C(C)C)NC2C=Cc3c(C(C)O)cc(nc3C2O)C(=O)OC4C)n1)C(N)=O (stereo unspecified) the results were EWS-Fli block 74*, FGF22 binding 0, FN deposit inh -4, PAX8 reporter 46 and Env fusion inh 4.
O=C(C[C@H]1CC[C@@H]2[C@H](COC[C@H](O)CN2Cc2cccc(C(F)(F)F)c2)O1)NCCc1ccncc1 was read as EWS-Fli block 3, FGF22 binding 0, FN deposit inh -4, PAX8 reporter -5, Env fusion inh 1[16.7 µM] and PGC1a acetyl inh 1.
